Compound activity as filed in PubChem.
MC4R ag barr = MC4R agonists recruiting beta-arrestin, primary screen, cell-based, luminescence, agonist arm of biased-ligand search; U2OS MC4R beta-arrestin complementation; percent of melanotan II response, DMSO zero; activation, % at 8.9 µM; 0.98% of 360,000 active; AID 540308, 2011;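 active means activation above a per-plate cutoff, the mean activation of sample wells on that plate plus 3 SD, cut at about 8% in these data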
TLR4-MyD88 BLA = inhibitors of TLR4-MyD88 association in cells, primary screen, cell-based, HeLa CL3-4, BLA complementation, FRET ratio; AID 861, 2007; Toll-like receptor 4 (Homo sapiens) + Myeloid differentiation primary response protein …; inhibition, % at 8.4 µM; 0.18% of 200,000 active; HeLa CL3-4 TLR4/MyD88 BLA complementation; in the data active means inhibition above about 25%;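 further: 0% = vehicle and 100% = reference inhibitor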
TLR9-MyD88 block = inhibitors of TLR9-MyD88 association in cells, primary screen, cell-based, CHO, BLA complementation, fluorescence. Toll-like receptor 9 (Homo sapiens) + Myeloid differentiation primary response protein …. CCF4 FRET ratio. inhibition, % at 4.98 µM. 0.21% of 340,000 active. AID 504734, 2011;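 active means inhibition above the mean over all tested compounds plus 3 SD, cut at about 21% in these data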;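 further: 0% = DMSO only wells and 100% = clavulanate BLA inhibitor control wells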
Target sequence (Q99836 whole entry, looked up): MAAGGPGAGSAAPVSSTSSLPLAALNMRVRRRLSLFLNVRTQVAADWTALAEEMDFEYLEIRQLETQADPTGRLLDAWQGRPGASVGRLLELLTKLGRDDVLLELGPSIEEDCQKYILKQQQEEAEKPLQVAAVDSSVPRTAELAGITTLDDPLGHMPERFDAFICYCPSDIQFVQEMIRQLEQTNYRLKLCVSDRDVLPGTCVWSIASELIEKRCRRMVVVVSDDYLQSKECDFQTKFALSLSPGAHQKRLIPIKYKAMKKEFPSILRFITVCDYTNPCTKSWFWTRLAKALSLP
Target sequence (Q9NR96 whole entry, looked up): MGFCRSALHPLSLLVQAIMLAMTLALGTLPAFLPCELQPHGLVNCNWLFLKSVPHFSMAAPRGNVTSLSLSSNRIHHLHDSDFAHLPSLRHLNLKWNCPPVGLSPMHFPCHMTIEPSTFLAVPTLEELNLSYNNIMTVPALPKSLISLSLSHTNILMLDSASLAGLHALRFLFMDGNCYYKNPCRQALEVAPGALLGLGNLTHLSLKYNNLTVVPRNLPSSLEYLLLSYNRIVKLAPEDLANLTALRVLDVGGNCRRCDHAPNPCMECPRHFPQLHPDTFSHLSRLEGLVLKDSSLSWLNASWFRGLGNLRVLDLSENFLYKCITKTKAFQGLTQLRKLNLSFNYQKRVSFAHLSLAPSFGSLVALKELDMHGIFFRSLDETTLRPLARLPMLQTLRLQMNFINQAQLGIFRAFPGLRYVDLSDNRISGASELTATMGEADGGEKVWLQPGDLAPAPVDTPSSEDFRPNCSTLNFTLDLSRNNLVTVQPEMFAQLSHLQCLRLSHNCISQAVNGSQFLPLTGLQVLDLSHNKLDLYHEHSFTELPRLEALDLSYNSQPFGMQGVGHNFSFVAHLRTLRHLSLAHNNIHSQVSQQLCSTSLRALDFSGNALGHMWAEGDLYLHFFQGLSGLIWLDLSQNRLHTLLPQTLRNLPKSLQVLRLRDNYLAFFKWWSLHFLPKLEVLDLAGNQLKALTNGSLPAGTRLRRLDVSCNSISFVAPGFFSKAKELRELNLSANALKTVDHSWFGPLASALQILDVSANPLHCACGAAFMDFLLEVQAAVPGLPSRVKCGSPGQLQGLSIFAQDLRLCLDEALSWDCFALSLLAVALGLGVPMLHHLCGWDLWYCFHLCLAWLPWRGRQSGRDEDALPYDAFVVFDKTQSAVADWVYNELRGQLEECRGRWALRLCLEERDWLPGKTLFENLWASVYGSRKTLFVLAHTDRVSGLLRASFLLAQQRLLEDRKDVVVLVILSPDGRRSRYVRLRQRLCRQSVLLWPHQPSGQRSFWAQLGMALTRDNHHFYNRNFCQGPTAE
NOD2 RIPK2 PPI = NOD2-RIPK2 binding disruptors in cells, primary screen, fluorescence, CHO cells, BLA complementation. Receptor-interacting serine/threonine-protein kinase 2 (Homo sapiens), O43353. 0.38% of 360,000 active. CCF4 ratio. inhibition, % at 4.98 µM; in the data active means inhibition above about 21%;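 further: 0% = vehicle only and 100% = reference blocker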
MC4R antag cAMP = MC4R antagonists of cAMP signaling, primary screen, cell-based, TR-FRET, antagonist arm of biased-ligand search; MC4R-expressing cells, MTII-stimulated cAMP, LANCE TR-FRET; Melanocortin receptor 4 (Homo sapiens), P32245; AID 540295, 2011; 0.48% of 360,000 active; inhibition, % at 6.5 µM;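 active means inhibition above its plate's cutoff, the mean of tested wells on that plate plus 3 SD, cut at about 29% in these data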;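 further: 0% = Melanotan II alone and 100% = Melanotan II plus saturating MCL0020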
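Material: U2OS-MC4R stable cell line | Reagent: Melanotan II challenge after compound preincubation | Doses: One concentration, 6.5 µM nominal | Incubation: 30-min compound preincubation, 1-h Melanotan II challenge, 1-h detection, room temperature | Signal: TR-FRET cAMP assay | Replicates: One well per compound, no replicates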
NOD2-RIPK2 conf = NOD2-RIPK2 binding disruptors, retest, confirmation, fluorescence, CHO cells, BLA complementation, triplicate. AID 624370, 2012. 70% of 1,200 active. inhibition, % at 4.98 µM. CCF4 FRET. shares compounds with NOD2 RIPK2 PPI;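 active means mean inhibition across replicates above a set limit taken from the earlier primary screen, cut at about 21% in these data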;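 further: 0% = DMSO-only wells and the high end = clavulanate BLA-blocked wells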
NOD2 BLA counter = counter-screen for NOD2-RIPK2 interaction inhibitors: BLA reporter. shares compounds with NOD2 RIPK2 PPI. CHO BLA reporter, CCF4 FRET ratio, counterscreen. inhibition, % at 4.98 µM. 57% of 1,200 active. AID 624371;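 active means mean inhibition above the low-control mean inhibition plus three low-control SD, cut at about 11% in these data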;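 further: 0% = DMSO only wells and 100% = clavulanate high control wells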
* marks the source's active call; other numbers are inactive results; . = no result shown; + = active, no number. Sampled rows, rich in hits. Any-hit rate of the full collection: about 1.8%.

SMILES	MC4R ag barr	TLR4-MyD88 BLA	TLR9-MyD88 block	NOD2 RIPK2 PPI	MC4R antag cAMP	NOD2-RIPK2 conf	NOD2 BLA counter
CC(=O)N1CCN(c2ccc(NC(=O)c3ccc([N+](=O)[O-])o3)cc2Cl)CC1	-3	.	4	28*	21	27*	6
O=C(Nc1ccc2ccccc2c1)C(c1ccccc1)n1c(=O)c(-c2cc3ccccc3[nH]2)nc2ccccc21 (centres undefined)	.	.	.	47*	.	42*	66*
O=c1[nH]c2cc3c(cc2cc1CN(Cc1nnnn1CC1CCCO1)C1CCCC1)OCO3 (centres undefined)	-1	-3	18	39*	2	-5	1
Cn1nc([N+](=O)[O-])nc1S(C)(=O)=O	-2	-7	-4	-4	-3	.	.
N#Cc1ccc(C(C(=O)NCc2ccccc2)n2c(=O)c(-c3cc4ccccc4[nH]3)nc3ccccc32)cc1 (centres undefined)	.	.	.	58*	.	54*	72*
Cc1nnc(NC(=O)c2nc(S(=O)(=O)Cc3ccccc3C)ncc2Cl)s1	2	.	10	11	22	.	.
O=C1C=CC(=O)N1c1cccc(-c2ccccc2)c1	-2	.	13	36*	48*	90*	29*
Cc1cccc(N2CCN(C(=O)c3cc(S(=O)(=O)N(C)C)ccc3N3CCCC3)CC2)c1C	1	-9	-5	11	15	.	.
O=S(=O)(Nc1cccc(F)c1)c1ccc(S(=O)(=O)N2CCOCC2)cc1	2	.	15	-18	8	.	.
Nc1ccccc1C(=O)NN=Cc1cccnc1	.	.	.	-67	.	.	.
COc1ccc(-c2ccc(-c3noc(-c4ccccc4C)n3)c(OC)n2)cc1	0	0	0	-2	3	.	.
O=C1C(Cl)=C(Nc2ccc3cn[nH]c3c2)C(=O)c2ccccc21	-4	.	3	91*	-14	79*	28*
O=C(CSc1nc2cc([N+](=O)[O-])ccc2n1-c1ccccc1)NCc1ccc2c(c1)OCO2	2	-7	4	-9	7	.	.
O=C(Nc1ccc(Cc2ccncc2)cc1)c1ccc([N+](=O)[O-])o1	-2	.	7	21*	12	32*	16*
COc1ccc(OC)c(N(C)S(=O)(=O)c2cc3c(cc2C)NC(=O)CO3)c1	1	.	-7	7	2	.	.
O=C(N/N=C/c1c(O)n(-c2ccccc2Cl)c(=O)c2ccccc12)C1COc2ccccc2O1 (centres undefined)	-1	10	14	23*	12	26*	39*
Clc1ccc(N=NN2CCOCC2)cc1	2	.	2	0	-9	.	.
COc1cc(CCC(N)c2cccc(O)c2)cc(OC)c1OC (centres undefined)	-1	.	3	-2	-3	.	.
CC(C)Nc1nc(Nc2ccccc2Cl)c2sccc2n1	-1	.	.	4	15	.	.
N=C1C2=C3Sc4ccccc4N3CCCC2=NN1c1cccc(S(=O)(=O)O)c1	0	.	-5	-4	16	.	.
CN1C(=O)/C(=C/c2ccc(OCc3ccccc3F)cc2)N(C)C1=S	0	.	-6	-25	-1	.	.
CC(C)CNC(=O)c1cccc(NC(=O)COc2ccc([N+](=O)[O-])cc2)c1	-2	-2	-3	-11	1	.	.
CN(C)S(=O)(=O)c1cccc(C(=O)NCC(C)(C)CNC(=O)c2cccc(S(=O)(=O)N(C)C)c2)c1	-1	.	-3	-8	8	.	.
Cn1c(SCC(=O)NNC(=O)Nc2ccccc2)nnc1-c1ccccc1	-2	.	15	24*	0	11	10
COc1ccc(/C=C/C(=O)c2cc(F)ccc2OC(=O)c2ccccc2OC)cc1OC	-3	13	4	22*	-23	22*	1
SMILES	MC4R ag barr	TLR4-MyD88 BLA	TLR9-MyD88 block	NOD2 RIPK2 PPI	MC4R antag cAMP	NOD2-RIPK2 conf	NOD2 BLA counter
COc1ccc(-c2cc(C#N)nc(NN)n2)cc1	0	.	-2	-8	-1	.	.
CCOc1ccccc1C(=O)Oc1cc(C)[nH]c(=O)c1[N+](=O)[O-]	1	.	8	97*	-6	1	-1
O=C(/C=C/c1cn(-c2ccccc2)nc1-c1cccnc1)c1ccco1	0	11	-5	-3	21	.	.
CN1OC[C@@H]2CN(S(=O)(=O)c3ccccc3)[C@H](c3ccccc3Br)C[C@@H]21	.	.	.	33*	.	-5	-5
CC1CN(C(=O)COC(=O)CSc2ccc([N+](=O)[O-])cc2)CC(C)O1 (centres undefined)	-5	.	-8	3	0	.	.
CC(C)CCNC(=O)c1c[nH]c2ccc(S(=O)(=O)N3CCOCC3)cc2c1=O	-3	.	5	2	5	.	.
CCCCCNC(=O)C(c1cc2ccccc2o1)n1c(=O)c(-c2cc3ccccc3[nH]2)nc2ccccc21 (centres undefined)	.	.	.	48*	.	43*	66*
O=C(NCc1ccccc1)C(c1ccc(C(F)(F)F)cc1)n1c(=O)c(-c2cc3ccccc3[nH]2)nc2ccccc21 (centres undefined)	.	.	.	49*	.	47*	69*
O=c1c2ccccc2sn1-c1ccccc1	0	9	54*	77*	-7	50*	10
O=C(CN1CCN(c2ccccc2F)CC1)NC(=O)NCc1ccccc1	2	-4	-5	-3	-1	.	.
CCc1ccc(N2CC(C(=O)NCc3ccc4c(c3)OCO4)CC2=O)cc1 (centres undefined)	-1	1	1	-9	5	.	.
COc1ccc(-c2cc(C#N)nc(Cl)n2)cc1	-4	.	6	28*	-26	40*	-1
Cc1cccc(NS(=O)(=O)c2cc([N+](=O)[O-])ccc2C)n1	-1	7	10	42*	25	-2	-5
COc1ccccc1Cc1c(-c2ccco2)nc2c(C)cc(Br)cn12	.	.	.	25*	.	1	-5
CC(Oc1ccc2c3c(c(=O)oc2c1)CCC3)C(=O)NCC1CCC(C(=O)O)CC1 (centres undefined)	0	.	1	-8	4	.	.
